IMP-1 inh-1: blocks Pseudomonas aeruginosa IMP-1 metallo-beta-lactamase | purified IMP-1, nitrocefin hydrolysis, epi-absorbance fluorescence | inhibition, % at 5.6 µM | hit rate 0.45% among 290,000 | AID 1556;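 active means inhibition above the mean plus 3 SD of all compounds in the same screening run, cut at about 4.5% in these data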;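 further: 0% = IMP-1 with DMSO and 100% = DMSO wells lacking enzyme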
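system = purified recombinant IMP-1 beta-lactamase | amount = 0.2 nM IMP-1, as dispensed | medium = HEPES buffer pH 7.1 with ZnSO4 and Brij 35 | times = 25 °C, 15 min preincubation, 25 min reaction | detection = plate fluorescence quenching by hydrolysis product, ex 480/em 530 nm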
VIM-2 inh: inhibitors of Pseudomonas aeruginosa VIM-2 metallo-beta-lactamase; inhibition, % at 5.6 µM; purified VIM-2, nitrocefin hydrolysis, epi-absorbance fluorescence; hit rate 0.89% among 290,000;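 active means inhibition above the mean of all tested compounds plus 3 SD, cutoff set per screening run, cut at about 7.5% in these data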;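 further: red hydrolysis product quenches plate fluorescence so inhibitors raise well fluorescence; 0% = enzyme with DMSO and 100% = DMSO without enzyme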
HGIII-sPLA2 inh: Inhibits HGIII-sPLA2 liposome hydrolysis, primary screen; Q9NZ20; QFRET BODIPY PC-A2 liposome hydrolysis, fluorescence; inhibition, % at 12.2 µM; hit rate 0.56% among 370,000;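 active means inhibition above mean plus 3 SD of compounds lying within the high and low control bounds, cut at about 19% in these data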;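 further: 0% = median of test compound wells and 100% = no enzyme DMSO wells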
M18AAP inhibitor: blocks P. falciparum M18 aspartyl aminopeptidase; hit rate 1.2% among 290,000; AID 1822; recombinant PfM18AAP, H-Glu-NHMec fluorogenic cleavage; inhibition, % at 7.35 µM;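 active means inhibition above the campaign mean inhibition over all tested compounds plus 3 SD, cut at about 28% in these data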;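 further: 0% = plate median of test compound wells and 100% = 2 mM ZnCl2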
IMP-1 inh-2: blocks IMP-1 metallo-beta-lactamase in VIM-2 selectivity screen | shares compounds with VIM-2 inh | 1,300 tested, under 10 active | purified IMP-1, nitrocefin hydrolysis, epi-absorbance fluorescence | inhibition, % at 5.6 µM; call rule not given here;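 further: 0% = enzyme with vehicle and 100% = vehicle without enzyme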
VIM-2 FRET inh: counter-screen for VIM-2 inhibitors: epi-absorbance artifacts via FRET. AID 1857. shares compounds with VIM-2 inh. inhibition, % at 5.6 µM. purified VIM-2, CCF2 FRET substrate hydrolysis. hit rate 23% among 1,300;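 active means inhibition above the mean of all tested compounds plus 3 SD, cut at about 19% in these data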;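 further: 0% = VIM-2 plus DMSO and 100% = no enzyme wells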
TEM-1 counter: TEM-1 inhibition, counter-screen for VIM-2 inhibitors; shares compounds with VIM-2 inh; Purified TEM-1, nitrocefin hydrolysis, epi-absorbance fluorescence; inhibition, % at 5.6 µM; hit rate 3% among 1,300; AID 1866;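 active means inhibition above that campaign's mean inhibition plus 3 SD, cut at about 0.46% in these data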;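 further: 0% = TEM-1 with DMSO and 100% = TEM-1 with 100 µM potassium clavulanate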
Target sequence (P62593 whole entry, looked up): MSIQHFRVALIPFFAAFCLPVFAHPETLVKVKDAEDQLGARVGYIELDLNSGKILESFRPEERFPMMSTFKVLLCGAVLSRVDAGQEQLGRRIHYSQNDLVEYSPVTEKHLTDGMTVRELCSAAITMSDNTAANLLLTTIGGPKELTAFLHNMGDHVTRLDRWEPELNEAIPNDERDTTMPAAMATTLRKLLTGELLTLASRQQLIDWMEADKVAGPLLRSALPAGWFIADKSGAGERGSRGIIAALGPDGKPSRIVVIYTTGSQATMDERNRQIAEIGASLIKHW
VIM-2 inh conf: confirmation of P. aeruginosa VIM-2 metallo-beta-lactamase inhibitors; inhibition, % at 5.6 µM; AID 2187; purified VIM-2, nitrocefin hydrolysis, epi-absorbance; hit rate 96% among 1,300; shares compounds with VIM-2 inh;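 active means inhibition of the VIM-2 beta-lactamase enzyme above about 11% from the earlier first-round screen, limit read from the data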;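 further: 0% = VIM-2 with DMSO and 100% = buffer wells without enzyme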
The depositor's hits bear a star. In the library only some 2.4% were active in any assay of this set; here they are far more common.

What do the screens show for `COc1ccc(OC)c(C2/C(=C(/O)c3ccccc3)C(=O)C(=O)N2Cc2ccco2)c1` (stereo not given)?
IMP-1 inh-1: -1.1; VIM-2 inh: 66.5*; HGIII-sPLA2 inh: -1.3; M18AAP inhibitor: 9.7; IMP-1 inh-2: -2.7; VIM-2 FRET inh: 76.7*; TEM-1 counter: -5.8; VIM-2 inh conf: 70.3*

What do the screens show for `COc1ccc(-c2c[n+]3c4n2CCCCC4=C(c2ccc(Br)cc2)C3)cc1`?
IMP-1 inh-1: -3.7; VIM-2 inh: 13.5*; HGIII-sPLA2 inh: 13.9; M18AAP inhibitor: -6.2; IMP-1 inh-2: -0.9; VIM-2 FRET inh: -5.3; TEM-1 counter: 2.5*; VIM-2 inh conf: 12.9*

Results for CCOc1ccc(CNC(=O)C2Cc3cc(S(=O)(=O)N4CCCC4)ccc3N2C(C)=O)cc1 (stereo not given) ?
IMP-1 inh-1: -0.1; VIM-2 inh: 25.4*; HGIII-sPLA2 inh: 4.6; M18AAP inhibitor: 0.5; IMP-1 inh-2: -3.6; VIM-2 FRET inh: -2.5; TEM-1 counter: -3.5; VIM-2 inh conf: 0.9

Results for Cc1cc(=O)oc2c(C)c(OC(C)C(=O)NCCCn3ccnc3)ccc12 (stereo not given) ?
IMP-1 inh-1: -2.6; VIM-2 inh: 15.5*; HGIII-sPLA2 inh: -3.5; M18AAP inhibitor: 0.9; IMP-1 inh-2: -2.9; VIM-2 FRET inh: -4.0; TEM-1 counter: -7.0; VIM-2 inh conf: 31.0*

What do the screens show for `O=C(COC(=O)C12CC3CC(CC(Br)(C3)C1)C2)Nc1cccc(S(=O)(=O)N2CCOCC2)c1`?
HGIII-sPLA2 inh: -22.9

How did Cc1c(C)c2ccc(O[C@@H]3O[C@H](CO)[C@H](O)[C@H](O)[C@H]3O)c(C)c2oc1=O do in these assays?
IMP-1 inh-1: -4.9; VIM-2 inh: 4.3; HGIII-sPLA2 inh: 0.3; M18AAP inhibitor: -3.9

Results for CC1(c2nnnn2Cc2ccccc2)CCCCC(=O)N1Cc1cccs1 (stereo not given) ?
HGIII-sPLA2 inh: 3.3

What do the screens show for `CN(CC1CCCO1)S(=O)(=O)c1ccc(C(=O)Nc2ccccc2F)cc1` (stereo not given)?
IMP-1 inh-1: -1.9; VIM-2 inh: -1.8; HGIII-sPLA2 inh: 3.1; M18AAP inhibitor: -0.8

What do the screens show for `Cc1ccc(-n2c(SCc3cccc(F)c3)nc3sc4c(c3c2=O)CCCC4)cc1`?
HGIII-sPLA2 inh: 3.9

How did Oc1[nH]c2ccccc2c1C=Nc1ccccc1 do in these assays?
IMP-1 inh-1: -1.0; VIM-2 inh: 12.3*; HGIII-sPLA2 inh: -8.8; M18AAP inhibitor: 5.8; IMP-1 inh-2: -1.7; VIM-2 FRET inh: 25.0*; TEM-1 counter: -4.2; VIM-2 inh conf: 21.0*

What do the screens show for `Nc1ccn([C@@H]2O[C@H](C(=O)N[C@H](CO)c3ccccc3)[C@@H](O)[C@H]2O)c(=O)n1`?
HGIII-sPLA2 inh: 2.9

What do the screens show for `CCc1cc(=O)oc2c(C)c(OC(C)C(=O)NCCCn3ccnc3)ccc12` (stereo not given)?
IMP-1 inh-1: -0.6; VIM-2 inh: 19.5*; HGIII-sPLA2 inh: 3.6; M18AAP inhibitor: -10.0; IMP-1 inh-2: -1.9; VIM-2 FRET inh: -6.8; TEM-1 counter: -6.1; VIM-2 inh conf: 30.3*

What do the screens show for `Cc1c(O[C@@H]2O[C@H](CO)[C@@H](O)[C@H](O)[C@H]2O)ccc2c1oc(=O)c1ccccc12`?
IMP-1 inh-1: -3.9; VIM-2 inh: 25.3*; HGIII-sPLA2 inh: 5.2; M18AAP inhibitor: -5.4; IMP-1 inh-2: -2.7; VIM-2 FRET inh: -0.1; TEM-1 counter: -8.2; VIM-2 inh conf: 35.5*

Results for COC(=O)c1sc(NC(=O)c2ccco2)nc1C ?
IMP-1 inh-1: -2.8; VIM-2 inh: -5.8; HGIII-sPLA2 inh: -5.2; M18AAP inhibitor: 3.1

Results for Cc1sc2ncnc(Oc3ccc(-n4ccnc4)cc3)c2c1C ?
IMP-1 inh-1: -2.1; VIM-2 inh: 73.7*; HGIII-sPLA2 inh: -11.3; M18AAP inhibitor: 0.4; IMP-1 inh-2: -2.1; VIM-2 FRET inh: -7.1; TEM-1 counter: -5.2; VIM-2 inh conf: 85.0*

How did S=c1[nH]nc(-c2ccccc2)n1Cc1ccccc1 do in these assays?
IMP-1 inh-1: 1.8; VIM-2 inh: 13.3*; HGIII-sPLA2 inh: 10.1; M18AAP inhibitor: 20.1; IMP-1 inh-2: -3.1; VIM-2 FRET inh: 34.3*; TEM-1 counter: -7.7; VIM-2 inh conf: 22.0*
